The subject of one assay is F-Luc-5BoxB mRNA. As to the kind of experiment: Tethering assay in S2 cells, F-Luc-5BoxB reporter. It is filed as cell-based, Drosophila melanogaster. As to conditions: for repression/degradation activity in tethering: λN-HA-tagged, S2 cells, harvested 3 days after transfection.
Assay [1] has as its target Dm CN9BD–CAF40 complex (Drosophila melanogaster) (UniProt Q7JVP2). The experiment in a line: ITC.
Assay [2] deals with T1, Hs NOT1 CN9BD–CAF40 complex (human, UniProt A5YKK6;Q92600). As to the kind of experiment: pull-down.
Assay [3] has as its target T2, Hs CAF40 (ARM domain, residues R19–E285) (human, UniProt Q92600 19-285). As to the kind of experiment: crystal structure.
In assay [4] the target is T1, Hs NOT1 CN9BD–CAF40 complex. As to the kind of experiment: crystal structure.
The test system of a further assay is F-Luc-5BoxB-A95C7-HhR. The experiment in a line: Tethering assay in S2 cells, F-Luc-5BoxB-A95C7-HhR reporter. It is filed as cell-based, Drosophila melanogaster.
Assay [5] has as its target T2, Hs CAF40 (ARM domain, residues R19–E285). As to the kind of experiment: crystal structure. The source holds these as a separate data set.
The target of assay [6] is GST-tagged Hs CAF40 (ARM domain) (human, UniProt Q92600). As to the kind of experiment: pull-down.
In assay [7] the test system is Dm NOT1-CN9BD–CAF40 complex. As to the kind of experiment: In vitro MBP pull-down, Dm CN9BD–CAF40. The note with it: MBP-tagged proteins, amylose resin, 50 mM HEPES pH 7.5, 200 mM NaCl, 2 mM DTT, 1 h; SDS-PAGE, Coomassie. It is filed as binding, Drosophila melanogaster. A digest of the protocol: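 Proteins were expressed in E. coli BL21 (DE3) Star overnight at 20°C. Tethered-protein constructs carried an N-terminal MBP tag and were purified by amylose resin, anion exchange and gel filtration. MBP (20 µg, negative control) or MBP fusion (40 µg) was incubated 1 h with equimolar purified CCR4–NOT modules plus amylose resin. Beads were washed five times and eluted with 25 mM maltose. Eluates were TCA-precipitated and analysed by SDS-PAGE/Coomassie.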

Like-named read-outs stand apart in the source and are kept apart here. Ends that are not written are not given here. λN = λN tag that binds BoxB hairpins, for tethering; HA = not defined here

T1 sequence (Q92600 19-285, one chain of several): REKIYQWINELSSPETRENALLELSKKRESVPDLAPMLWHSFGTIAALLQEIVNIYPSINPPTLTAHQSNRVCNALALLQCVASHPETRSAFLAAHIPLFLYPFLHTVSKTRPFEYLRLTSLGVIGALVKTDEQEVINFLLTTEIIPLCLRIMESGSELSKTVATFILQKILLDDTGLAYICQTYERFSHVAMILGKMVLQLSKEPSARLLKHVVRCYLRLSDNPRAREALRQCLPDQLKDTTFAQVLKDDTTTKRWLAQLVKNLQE
T2 sequence (Q92600 19-285): as the sequence (Q92600 19-285, one chain of several) above
GST-tagged Hs CAF40 (ARM domain), sequence (Q92600 19-285): as the sequence (Q92600 19-285, one chain of several) above

For “fragment D13–E36 fused to GST: λN-HA-GST-Bam 13–36 ({λN-HA-GST}-DDQQLDHNFKQMEEHLALMVEGNE; reading uncertain; UniProt P22745 13-36, looked up, fragment)”, in the assay with F-Luc-5BoxB mRNA, the “repression/degradation activity in tethering” value was “sufficient to induce the repression and degradation of the F-Luc-5BoxB mRNA to a similar extent as full-length Bam”.

For “Bam CBM peptide (residues D13–E36) (from UniProt P22745 13-36)”, the Kd (commonly a measure of binding affinity in units of concentration) in assay [1] is 183 nM.

B1: MBP-tagged full-length Bam (natural protein)
chain: MLNARDVCPEGNDDQQLDHNFKQMEEHLALMVEGNENEDPRKATCEYEDTNEDGATCTSGVLSEIQENFGRLRLCDVTAPLLEFHGLDCLQQIQKRSRHFAFDGSPAKKSRSGGVLVTGPKQKQLQKENVWNRKSKGSASADNIEKLPITIEKLHMIGLHGDCLEHNAVLRLMNLFRSLHDHLTADLGFSRQNSMPSDYLFDMPVKSTMPKSLNVRYQLQVLCTKVERFLVQQRRTLEANRHFDFEKYDECDKLLKGFASYLDNFKLLLKPKMRNRNGNSGSNADKFHTQRMERLLIGLRDWIKAAHLSVHVFNWEMDLEHRYSGAMTESHKSLNERAILLSGAELRAAEARGISAEDLFIAQRYKLGGPIYCVLEQHEFLSALIANPETYFPPSVVAICGPQKLGAVSMEQPSASEEEFEETEEVPSSPPRHTGRVPRFRS
For the molecule B1, the binding result in [2] was “binds”.

B2: Bam-C: Bam C-terminal fragment, residues 141–442 (protein, UniProt P22745 141-442, looked up, fragment)
chain: ADNIEKLPITIEKLHMIGLHGDCLEHNAVLRLMNLFRSLHDHLTADLGFSRQNSMPSDYLFDMPVKSTMPKSLNVRYQLQVLCTKVERFLVQQRRTLEANRHFDFEKYDECDKLLKGFASYLDNFKLLLKPKMRNRNGNSGSNADKFHTQRMERLLIGLRDWIKAAHLSVHVFNWEMDLEHRYSGAMTESHKSLNERAILLSGAELRAAEARGISAEDLFIAQRYKLGGPIYCVLEQHEFLSALIANPETYFPPSVVAICGPQKLGAVSMEQPSASEEEFEETEEVPSSPPRHTGRVPRFRS
In the case of B2, the “repression/degradation activity in tethering” value in the assay on F-Luc-5BoxB mRNA is given as “strongly impaired”.

As for DDQQLDHNFKQMEEHLALMVEGNE [Bam CBM peptide (residues D13–E36)], the binding result in assay [3] and in assay [4] was “binds” in each case.

B3: Bam-N: Bam N-terminal fragment, residues 1–140 (protein, UniProt P22745 1-140, looked up, fragment)
chain: MLNARDVCPEGNDDQQLDHNFKQMEEHLALMVEGNENEDPRKATCEYEDTNEDGATCTSGVLSEIQENFGRLRLCDVTAPLLEFHGLDCLQQIQKRSRHFAFDGSPAKKSRSGGVLVTGPKQKQLQKENVWNRKSKGSAS
As to B3, the “F-Luc-5BoxB mRNA degradation in DCP2-depleted cells” value in the assay on F-Luc-5BoxB mRNA (DCP2 knockdown, DCP2 E361Q overexpressed) is “impaired”. For the same molecule, the “F-Luc activity in DCP2-depleted cells” value in the assay on F-Luc-5BoxB mRNA (DCP2 knockdown, DCP2 E361Q overexpressed, F-Luc activity) is listed as “not restored”. For the same molecule, the “F-Luc-5BoxB mRNA degradation after NOT1 depletion” value in the assay on F-Luc-5BoxB mRNA (NOT1-depleted S2 cells) was “partially suppressed degradation of F-Luc-5BoxB mRNA”. In the assay on F-Luc-5BoxB mRNA, the “repression/degradation activity in tethering” value is recorded as “retained the activity of the full-length protein”. The “repression of deadenylation-resistant reporter” value with F-Luc-5BoxB-A95C7-HhR is listed as “repressed the expression of this reporter in S2 cells”.

B4: Hs NOT1 CN9BD (residues V1351–L1588) (domain or fragment)
chain: VPPQPQYSYHDINVYSLAGLAPHITLNPTIPLFQAHPQLKQCVRQAIERAVQELVHPVVDRSIKIAMTTCEQIVRKDFALDSEESRMRIAAHHMMRNLTAGMAMITCREPLLMSISTNLKNSFASALRTASPQQREMMDQAAAQLAQDNCELACCFIQKTAVEKAGPEMDKRLATEFELRKHARQEGRRYCDPVVLTYQAERMPEQIRLKVGGVDPKQLAVYEEFARNVPGFLPTNDL
As to B4, the binding result in assay [5] was “binds”.

On to DDQQLDHNFKQMEEHLALMVEGNE (domain or fragment) [MBP-tagged Bam CBM], for which the binding result in assay [2] and in assay [6] was “binds” each time.

B5: ΔCBM: Bam Δ13–36 (protein)
chain: MLNARDVCPEGNNEDPRKATCEYEDTNEDGATCTSGVLSEIQENFGRLRLCDVTAPLLEFHGLDCLQQIQKRSRHFAFDGSPAKKSRSGGVLVTGPKQKQLQKENVWNRKSKGSASADNIEKLPITIEKLHMIGLHGDCLEHNAVLRLMNLFRSLHDHLTADLGFSRQNSMPSDYLFDMPVKSTMPKSLNVRYQLQVLCTKVERFLVQQRRTLEANRHFDFEKYDECDKLLKGFASYLDNFKLLLKPKMRNRNGNSGSNADKFHTQRMERLLIGLRDWIKAAHLSVHVFNWEMDLEHRYSGAMTESHKSLNERAILLSGAELRAAEARGISAEDLFIAQRYKLGGPIYCVLEQHEFLSALIANPETYFPPSVVAICGPQKLGAVSMEQPSASEEEFEETEEVPSSPPRHTGRVPRFRS
modifications: left off: MBP, N-terminal, kept
Regarding B5, the interaction in pull-down entry in [7] is “abolished the interaction with the Dm CN9BD–CAF40 module in vitro”. The “repression/degradation activity in tethering” value with F-Luc-5BoxB mRNA is “sufficient to abolish the repressive activity of Bam”.

These data come from publication PMC5824357 (RNA, 2018).
